Experiments:
[1] = biological target: Kappa-type opioid receptor (Cavia porcellus, UniProt P41144); test: Displacement of 0.5 nM [3H]bremazocine from guinea pig brain membrane opioid receptor kappa with 100 nM DAGO and 100 nM DPDPE
Summary of the method: (§1)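 Crude guinea pig brain membrane homogenate. Compounds as free amine in 50% acetic acid, serially diluted in water; nine concentrations in competition with radioligand ([3H]DAGO for μ; [3H]bremazocine plus unlabeled DAGO and DPDPE for κ). Incubated in 50 mM Tris-HCl pH 7.4, 25 °C, 1 h. Then GF/B filtration, two cold buffer rinses, scintillation counting. IC50 by log-probit analysis.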

[2] = biological target: Opioid receptors; mu/kappa/delta; test: Inhibition of 0.5 nM [3H]bremazocine binding to guinea pig brain membrane opioid receptors; design: species or system Cavia porcellus
Mu-type opioid receptor = Mu-type opioid receptor (Cavia porcellus, UniProt P97266); test: inhibition of 1.0 nM [3H]- DAGO binding to guinea pig brain membrane opioid receptor mu; summary of the method: as §1
[3] = biological target: Mu-type opioid receptor (Cavia porcellus) (UniProt P97266); test: Compound was evaluated for the percent recovery of 1.0 nM of [3H]- DAGO binding to opioid receptor mu in guinea pig brain membranes at 10 (nM) concentration protection by 1 uM Naloxone.; format: cell membranes; settings: Membrane
Summary of the method: (§2)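 Membranes were then washed (4-fold dilution, 20000g for 15 min, 37 °C for 15 min in 3 volumes, recentrifuged) and assayed with the named radioligand by filtration binding. Reported as percent recovery.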

[4] = biological target: T1, Opioid receptors; mu/kappa/delta (Homo sapiens) (UniProt P41145+P41143+P35372); test: Compound was evaluated for the percent recovery of 0.5 nM of [3H]- bremazocine binding to total opioid receptor in unwashed guinea pig brain membranes at 50 (nM) concentration of the compound; format: cell membranes; settings: Cavia porcellus, Membrane, target entry is the homologue from another species
[5] = biological target: T1, Opioid receptors; mu/kappa/delta (Homo sapiens); test: Compound was evaluated for the percent recovery of 0.5 nM of [3H]- bremazocine binding to total opioid receptor in washed guinea pig brain membranes at 50 (nM) concentration of the compound; format: cell membranes; settings: Cavia porcellus, Membrane, target entry is the homologue from another species
Summary of the method: (§3)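 Guinea pig brain membranes were exposed to ligand for 1 h at 25 °C. Washing: 4-fold dilution with buffer, 20000g for 15 min, pellet resuspended in 3 volumes of buffer, 37 °C for 15 min, recentrifuged, resuspended in the original volume. Rebinding with the named radioligand in Tris-HCl pH 7.4, 25 °C, 1 h, filtration, scintillation. Reported as percent recovery.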

[6] = biological target: Mu-type opioid receptor (Cavia porcellus) (UniProt P97266); test: Compound was evaluated for the percent recovery of 1.0 nM of [3H]- DAGO binding to opioid receptor mu in un washed guinea pig brain membranes at 10 (nM) concentration; settings: Membrane
[7] = biological target: Mu-type opioid receptor (Cavia porcellus) (UniProt P97266); test: Compound was evaluated for the percent recovery of 1.0 nM of [3H]- DAGO binding to opioid receptor mu in washed guinea pig brain membranes at 10 (nM) concentration; format: cell membranes; settings: Membrane; summary of the method: as §3
[8] = biological target: Delta-type opioid receptor (Homo sapiens) (UniProt P41143); test: Compound was evaluated for the percent recovery of 1.0 nM of [3H]- DPDPE binding to Opioid receptor delta 1 in guinea pig brain membranes at 22(nM) concentration protection by 1 uM Naloxone.; format: cell membranes; settings: Cavia porcellus, Membrane, target entry is the homologue from another species; summary of the method: as §2
[9] = biological target: T1, Opioid receptors; mu/kappa/delta (Homo sapiens); test: Compound was evaluated for the percent recovery of 0.5 nM of [3H]- bremazocine binding to total opioid receptor in guinea pig brain membranes at 50 (nM) concentration protection by 1 uM Naloxone.; format: cell membranes; settings: Cavia porcellus, Membrane, target entry is the homologue from another species; summary of the method: as §2
[10] = biological target: T1, Opioid receptors; mu/kappa/delta (Homo sapiens); test: Compound was evaluated for the percent recovery of 0.5 nM of [3H]- bremazocine binding to of total opioid receptor in washed guinea pig brain membranes at 50 (nM) concentration of the compound; format: cell membranes; settings: Cavia porcellus, Membrane, target entry is the homologue from another species; summary of the method: as §3
[11] = biological target: Mu-type opioid receptor (Cavia porcellus) (UniProt P97266); test: Compound was evaluated for the percent recovery of 1.0 nM of [3H]- DAGO binding to opioid receptor mu in un washed guinea pig brain membranes at 10(nM) concentration; settings: Membrane
[12] = biological target: T1, Opioid receptors; mu/kappa/delta (Homo sapiens); test: Compound was evaluated for the percent recovery of 0.5 nM of [3H]- bremazocine binding to of total opioid receptor in unwashed guinea pig brain membranes at 50(nM) concentration of the compound; format: cell membranes; settings: Cavia porcellus, Membrane, target entry is the homologue from another species
[13] = biological target: Delta-type opioid receptor (Homo sapiens) (UniProt P41143); test: Compound was evaluated for the percent recovery of 1.0 nM of [3H]- DPDPE binding to Opioid receptor delta 1 in guinea pig brain membranes at 17(nM) concentration protection by 1 uM Naloxone.; format: cell membranes; settings: Cavia porcellus, Membrane, target entry is the homologue from another species; summary of the method: as §2
[14] = biological target: Mu-type opioid receptor (Cavia porcellus) (UniProt P97266); test: Compound was evaluated for the percent recovery of 1.0 nM of [3H]- DAGO binding to opioid receptor mu in washed guinea pig brain membranes at 10(nM) concentration; format: cell membranes; settings: Membrane; summary of the method: as §3

Sequence of Kappa-type opioid receptor (P41144 whole entry): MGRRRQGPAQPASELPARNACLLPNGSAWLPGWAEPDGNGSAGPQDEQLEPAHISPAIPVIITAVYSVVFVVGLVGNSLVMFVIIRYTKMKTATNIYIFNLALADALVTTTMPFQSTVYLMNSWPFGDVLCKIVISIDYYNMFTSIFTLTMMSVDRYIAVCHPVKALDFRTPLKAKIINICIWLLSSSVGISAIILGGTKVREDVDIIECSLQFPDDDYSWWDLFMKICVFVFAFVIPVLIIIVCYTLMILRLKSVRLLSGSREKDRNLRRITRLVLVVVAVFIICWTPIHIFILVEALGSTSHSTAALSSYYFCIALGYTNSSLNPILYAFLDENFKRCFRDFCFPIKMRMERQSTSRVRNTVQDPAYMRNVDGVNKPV
T1 sequence (P35372 whole entry, looked up): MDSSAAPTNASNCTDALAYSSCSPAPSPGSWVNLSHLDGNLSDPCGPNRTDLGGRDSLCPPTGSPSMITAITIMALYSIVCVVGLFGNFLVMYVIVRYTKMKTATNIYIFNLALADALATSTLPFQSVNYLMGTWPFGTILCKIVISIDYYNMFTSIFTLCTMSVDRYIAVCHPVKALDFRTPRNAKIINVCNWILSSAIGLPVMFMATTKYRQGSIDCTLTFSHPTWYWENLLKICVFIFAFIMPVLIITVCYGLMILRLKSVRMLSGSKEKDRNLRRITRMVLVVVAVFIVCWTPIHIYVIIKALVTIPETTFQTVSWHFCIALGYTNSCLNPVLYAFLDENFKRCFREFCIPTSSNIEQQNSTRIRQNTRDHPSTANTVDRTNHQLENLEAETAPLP
T1 sequence (P41143 whole entry, looked up): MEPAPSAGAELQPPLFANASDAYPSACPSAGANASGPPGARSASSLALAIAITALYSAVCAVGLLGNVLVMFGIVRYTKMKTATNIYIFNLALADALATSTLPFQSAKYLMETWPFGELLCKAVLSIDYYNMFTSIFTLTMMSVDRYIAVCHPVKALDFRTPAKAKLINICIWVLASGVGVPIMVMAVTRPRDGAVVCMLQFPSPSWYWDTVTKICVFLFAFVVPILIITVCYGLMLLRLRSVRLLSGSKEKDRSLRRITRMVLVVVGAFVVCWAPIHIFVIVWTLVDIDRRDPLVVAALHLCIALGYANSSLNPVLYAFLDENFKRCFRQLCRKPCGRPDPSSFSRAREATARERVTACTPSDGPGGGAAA
T1 sequence (P41145 whole entry, looked up): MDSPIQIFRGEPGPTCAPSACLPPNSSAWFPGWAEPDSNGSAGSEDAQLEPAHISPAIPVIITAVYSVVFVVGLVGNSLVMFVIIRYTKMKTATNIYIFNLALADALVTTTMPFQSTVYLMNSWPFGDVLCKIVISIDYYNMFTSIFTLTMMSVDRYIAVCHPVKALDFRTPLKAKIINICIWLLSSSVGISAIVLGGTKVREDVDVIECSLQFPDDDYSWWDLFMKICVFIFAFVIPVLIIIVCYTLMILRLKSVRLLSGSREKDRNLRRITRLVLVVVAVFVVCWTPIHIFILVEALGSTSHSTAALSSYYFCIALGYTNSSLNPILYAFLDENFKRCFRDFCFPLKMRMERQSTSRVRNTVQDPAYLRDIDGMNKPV
Sequence of Mu-type opioid receptor (Cavia porcellus) (P97266 whole entry): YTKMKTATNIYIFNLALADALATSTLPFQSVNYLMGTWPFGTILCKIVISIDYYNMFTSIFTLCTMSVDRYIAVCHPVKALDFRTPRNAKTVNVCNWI
Sequence of Mu-type opioid receptor (P97266 whole entry): as above
Sequence of Delta-type opioid receptor (Homo sapiens) (P41143 whole entry): as the sequence (P41143 whole entry, looked up) above

SMILES | IC50 [1] | IC50 [2] | IC50 (Mu-type opioid receptor) | % recovery [3] | % recovery [4] | % recovery [5] | % recovery [6] | % recovery [7] | % recovery [8] | % recovery [9] | % recovery [10] | % recovery [11] | % recovery [12] | % recovery [13] | % recovery [14]
Oc1ccc2c3c1O[C@H]1[C@H](OC[C@H]4CO4)CC[C@@]4(O)[C@@H](C2)N(CC2CC2)CC[C@]314 | 17 nM | 11 nM | 2.9 nM | – | – | – | – | – | – | – | – | – | – | – | –
C=C1C[C@H](CO[C@@H]2CC[C@@]3(O)[C@H]4Cc5ccc(O)c6c5[C@@]3(CCN4CC3CC3)[C@H]2O6)OC1=O | 44 nM | 19 nM | 4.2 nM | 88 | – | – | – | – | – | – | – | – | – | – | –
C=C1C[C@H](CO[C@@H]2CC[C@@]3(OC(C)=O)[C@H]4Cc5ccc(O)c6c5[C@@]3(CCN4CC3CC3)[C@H]2O6)OC1=O | 48 nM | 15 nM | 2.2 nM | 94 | 27 | 68 | 10 | 49 | 86 | 84 | – | – | – | – | –
C=C1C[C@@H](CO[C@@H]2CC[C@@]3(O)[C@H]4Cc5ccc(O)c6c5[C@@]3(CCN4CC3CC3)[C@H]2O6)OC1=O | 28 nM | 18 nM | 3.4 nM | – | – | – | – | – | – | – | – | – | – | – | –
Oc1ccc2c3c1O[C@H]1[C@H](OC[C@@H]4CO4)CC[C@@]4(O)[C@@H](C2)N(CC2CC2)CC[C@]314 | 17 nM | 12 nM | 3.5 nM | – | 10 | 79 | – | – | – | 88 | – | – | – | – | –
C=C1C[C@@H](CO[C@@H]2CC[C@@]3(OC(C)=O)[C@H]4Cc5ccc(O)c6c5[C@@]3(CCN4CC3CC3)[C@H]2O6)OC1=O | 25 nM | 14 nM | 2.8 nM | 55 | – | – | – | – | – | 61 | 54 | 21 | 20 | 71 | 71

Source: ChEMBL document CHEMBL1126090, “Electrophilic opioid ligands. Oxygen tethered alpha-methylene-gamma-lactone, acrylate, isothiocyanate, and epoxide derivatives of 6 beta-naltrexol” (J Med Chem, 1992)
